Source: ChEMBL document CHEMBL5360527, “Synthesis, binding affinity, and inhibitory capacity of cyclodextrin-based multivalent glycan ligands for human galectin-3” (Bioorg Med Chem, 2022)

Assays:
[1] = molecular target: T1, Galectin-3 (Homo sapiens, UniProt P17931); experiment: Binding affinity to human galectin 3 assessed as relative affinity by surface plasma resonance analysis
Procedure, shortened: (§1)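 Recombinant human Gal-3 amine-coupled to a CM5 chip (about 1000 RU) with an ethanolamine reference channel. Analytes were serially diluted in 0.01 M HEPES pH 7.4, 0.15 M NaCl and 0.005% P20, then run at 25 °C and 30 μL/min with 120 s association and 300 s dissociation, followed by 3 M MgCl2 regeneration. EC50 was taken from the fitted binding curve.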

[2] = molecular target: T1, Galectin-3; experiment: Inhibition of human galectin 3 binding to human A549 cells incubated for 1 hr; format: cell-based
Procedure, shortened: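 A549 cells were grown in plates, fixed, and blocked overnight at 4 °C with 3% BSA in PBS. Biotinylated Gal-3 (5 μg/ml), premixed with compound at 3–300 μM, was then added for 1 h at 4 °C. Bound Gal-3 was detected with streptavidin-HRP and TMB, stopped with 1 M HCl, and read at OD450. Percent inhibition came from a Gal-3 standard curve, and EC50 from a five-parameter asymmetric fit.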

[3] = molecular target: T1, Galectin-3; experiment: Binding affinity to human galectin 3 by surface plasma resonance analysis; procedure, shortened: as §1
[4] = molecular target: T1, Galectin-3; experiment: Binding affinity to human galectin 3 assessed as relative affinity per sugar unit on cyclodextrin by surface plasma resonance analysis; procedure, shortened: as §1

T1 sequence (P17931 whole entry): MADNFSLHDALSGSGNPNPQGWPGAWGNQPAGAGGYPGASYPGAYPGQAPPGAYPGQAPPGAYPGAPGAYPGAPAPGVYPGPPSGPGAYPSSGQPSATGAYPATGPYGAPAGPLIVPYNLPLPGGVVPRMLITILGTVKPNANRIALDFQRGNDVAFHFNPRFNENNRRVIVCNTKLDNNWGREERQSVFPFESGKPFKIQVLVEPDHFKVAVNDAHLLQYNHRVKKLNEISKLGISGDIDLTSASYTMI

Row | SMILES | relative binding affinity (RBA) [1] | EC50 [2] [µM] | EC50 [3] [µM] | relative binding affinity (RBA) [4]
1 | O=C(CCc1cn(CCOCCOCCO[C@@H]2O[C@H](CO)[C@@H](O[C@@H]3O[C@H](CO)[C@H](O)[C@H](O)[C@H]3O)[C@H](O)[C@H]2O)nn1)NC[C@H]1O[C@@H]2O[C@H]3[C@H](O)[C@@H](O)[C@@H](O[C@H]4[C@H](O)[C@@H](O)[C@@H](O[C@H]5[C@H](O)[C@@H](O)[C@@H](O[C@H]6[C@H](O)[C@@H](O)[C@@H](O[C@H]7[C@H](O)[C@@H](O)[C@@H](O[C@H]8[C@H](O)[C@@H](O)[C@@H](O[C@H]1[C@H](O)[C@H]2O)O[C@@H]8CNC(=O)CCc1cn(CCOCCOCCO[C@@H]2O[C@H](CO)[C@@H](O[C@@H]8O[C@H](CO)[C@H](O)[C@H](O)[C@H]8O)[C@H](O)[C@H]2O)nn1)O[C@@H]7CNC(=O)CCc1cn(CCOCCOCCO[C@@H]2O[C@H](CO)[C@@H](O[C@@H]7O[C@H](CO)[C@H](O)[C@H](O)[C@H]7O)[C@H](O)[C@H]2O)nn1)O[C@@H]6CNC(=O)CCc1cn(CCOCCOCCO[C@@H]2O[C@H](CO)[C@@H](O[C@@H]6O[C@H](CO)[C@H](O)[C@H](O)[C@H]6O)[C@H](O)[C@H]2O)nn1)O[C@@H]5CNC(=O)CCc1cn(CCOCCOCCO[C@@H]2O[C@H](CO)[C@@H](O[C@@H]5O[C@H](CO)[C@H](O)[C@H](O)[C@H]5O)[C@H](O)[C@H]2O)nn1)O[C@@H]4CNC(=O)CCc1cn(CCOCCOCCO[C@@H]2O[C@H](CO)[C@@H](O[C@@H]4O[C@H](CO)[C@H](O)[C@H](O)[C@H]4O)[C@H](O)[C@H]2O)nn1)O[C@@H]3CNC(=O)CCc1cn(CCOCCOCCO[C@@H]2O[C@H](CO)[C@@H](O[C@@H]3O[C@H](CO)[C@H](O)[C@H](O)[C@H]3O)[C@H](O)[C@H]2O)nn1 | 58.1 | 23.5 | 25.3 | 8.29
2 | CC(=O)N[C@H]1[C@@H](OCCOCCOCCn2cc(CCC(=O)NC[C@H]3O[C@@H]4O[C@H]5[C@H](O)[C@@H](O)[C@@H](O[C@H]6[C@H](O)[C@@H](O)[C@@H](O[C@H]7[C@H](O)[C@@H](O)[C@@H](O[C@H]8[C@H](O)[C@@H](O)[C@@H](O[C@H]9[C@H](O)[C@@H](O)[C@@H](O[C@H]%10[C@H](O)[C@@H](O)[C@@H](O[C@H]3[C@H](O)[C@H]4O)O[C@@H]%10CNC(=O)CCc3cn(CCOCCOCCO[C@H]4O[C@H](CO)[C@H](O)[C@H](O)[C@H]4NC(C)=O)nn3)O[C@@H]9CNC(=O)CCc3cn(CCOCCOCCO[C@H]4O[C@H](CO)[C@H](O)[C@H](O)[C@H]4NC(C)=O)nn3)O[C@@H]8CNC(=O)CCc3cn(CCOCCOCCO[C@H]4O[C@H](CO)[C@H](O)[C@H](O)[C@H]4NC(C)=O)nn3)O[C@@H]7CNC(=O)CCc3cn(CCOCCOCCO[C@H]4O[C@H](CO)[C@H](O)[C@H](O)[C@H]4NC(C)=O)nn3)O[C@@H]6CNC(=O)CCc3cn(CCOCCOCCO[C@H]4O[C@H](CO)[C@H](O)[C@H](O)[C@H]4NC(C)=O)nn3)O[C@@H]5CNC(=O)CCc3cn(CCOCCOCCO[C@H]4O[C@H](CO)[C@H](O)[C@H](O)[C@H]4NC(C)=O)nn3)nn2)O[C@H](CO)[C@H](O)[C@@H]1O | 1070 | 1.5 | 1.37 | 153
3 | CC(=O)N[C@H]1[C@@H](OCCOCCOCCn2cc(CCC(=O)NC[C@H]3O[C@@H]4O[C@H]5[C@H](O)[C@@H](O)[C@@H](O[C@H]6[C@H](O)[C@@H](O)[C@@H](O[C@H]7[C@H](O)[C@@H](O)[C@@H](O[C@H]8[C@H](O)[C@@H](O)[C@@H](O[C@H]9[C@H](O)[C@@H](O)[C@@H](O[C@H]%10[C@H](O)[C@@H](O)[C@@H](O[C@H]3[C@H](O)[C@H]4O)O[C@@H]%10CNC(=O)CCc3cn(CCOCCOCCO[C@H]4O[C@H](CO)[C@H](O)[C@H](O[C@@H]%10O[C@H](CO)[C@H](O)[C@H](O)[C@H]%10O)[C@H]4NC(C)=O)nn3)O[C@@H]9CNC(=O)CCc3cn(CCOCCOCCO[C@H]4O[C@H](CO)[C@H](O)[C@H](O[C@@H]9O[C@H](CO)[C@H](O)[C@H](O)[C@H]9O)[C@H]4NC(C)=O)nn3)O[C@@H]8CNC(=O)CCc3cn(CCOCCOCCO[C@H]4O[C@H](CO)[C@H](O)[C@H](O[C@@H]8O[C@H](CO)[C@H](O)[C@H](O)[C@H]8O)[C@H]4NC(C)=O)nn3)O[C@@H]7CNC(=O)CCc3cn(CCOCCOCCO[C@H]4O[C@H](CO)[C@H](O)[C@H](O[C@@H]7O[C@H](CO)[C@H](O)[C@H](O)[C@H]7O)[C@H]4NC(C)=O)nn3)O[C@@H]6CNC(=O)CCc3cn(CCOCCOCCO[C@H]4O[C@H](CO)[C@H](O)[C@H](O[C@@H]6O[C@H](CO)[C@H](O)[C@H](O)[C@H]6O)[C@H]4NC(C)=O)nn3)O[C@@H]5CNC(=O)CCc3cn(CCOCCOCCO[C@H]4O[C@H](CO)[C@H](O)[C@H](O[C@@H]5O[C@H](CO)[C@H](O)[C@H](O)[C@H]5O)[C@H]4NC(C)=O)nn3)nn2)O[C@H](CO)[C@H](O)[C@@H]1OC1O[C@H](CO)[C@H](O)[C@H](O)[C@H]1O (stereo not given in full) | 464 | 10.5 | 3.16 | 66.4

Next, values leading:

Row | relative binding affinity (RBA) [1] | EC50 [2] [µM] | EC50 [3] [µM] | relative binding affinity (RBA) [4] | SMILES
4 | < 1.47 |  |  |  | CC(=O)N[C@H]1[C@@H](OCCOCCOCCN=[N+]=[N-])O[C@H](CO)[C@H](O)[C@@H]1O
5 | < 1.47 |  |  |  | CC(=O)N[C@H]1[C@@H](OCCOCCOCCN=[N+]=[N-])O[C@H](CO)[C@H](O)[C@@H]1O[C@@H]1O[C@H](CO)[C@H](O)[C@H](O)[C@H]1O
6 | < 1.47 |  |  |  | [N-]=[N+]=NCCOCCOCCO[C@@H]1O[C@H](CO)[C@@H](O[C@@H]2O[C@H](CO)[C@H](O)[C@H](O)[C@H]2O)[C@H](O)[C@H]1O
